In paper PMC4245150 (Organometallics, 2014):

Experiments:
A498 = experiment: XTT cell viability assay, A498; type: cell-based, human
UO31 = experiment: XTT cell viability assay, UO31; type: cell-based, human
Outline: (§1)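 Cells kept in RPMI-1640 with 10% FBS, 1% NEAA and PenStrep at 37 °C, 5% CO2. Seeded at 5000 cells/well in phenol-red-free, antibiotic-free RPMI (10% FBS, 2 mM L-glutamine) and grown 24 h. Test compound was dissolved in 1% DMSO, diluted in water and added at 0.1–200 μM final for 24 or 72 h. XTT was added at 0.3 mg/mL for 4 h, and A450 read. IC50 is the concentration halving proliferation against untreated cells, from ≥2 independent experiments in triplicate.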

Caki-1 = experiment: XTT cell viability assay, Caki-1; type: cell-based, human
Outline: as §1

HEK-293T = experiment: XTT cell viability assay, HEK-293T; type: cell-based, human; conditions: HEK-293T (nontumorigenic)
Outline: as §1, with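 “HEK-293 cells kept” for “Cells kept”, “in DMEM” for “in RPMI-1640”, “antibiotic-free DMEM” for “antibiotic-free RPMI”, “and dosed” for “and added”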

PC3 = experiment: XTT cell viability assay, PC3; type: cell-based, human
DU145 = experiment: XTT cell viability assay, DU145; type: cell-based, human
Outline: as §1

PKCι-par6 = PKCι-par6 in vitro; cited from earlier work
plasmid (pBR322) DNA = experiment: electrophoresis mobility shift assay with plasmid DNA; type: binding; conditions: metal/DNAbp ratios 0.25-2.0, 37 °C, 20 h, pH 7.39
Outline: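 pBR322 DNA (20 μg/mL) in 5 mM Tris/HCl, 50 mM NaClO4, pH 7.39 incubated with test compound ([…] metal complex/DNAbp) for 20 h at 37 °C in the dark; free DNA and cisplatin-treated DNA as controls. Samples run on 1% agarose gel, 1.5 h at 80 V in Tris-acetate/EDTA, stained 30 min with GelRed.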

PI3 kinases = experiment: HotSpot kinase assay, lipid PI3 kinases; type: biochemical; conditions: IC50 values only plotted in Figure 8
panel of 30 kinases = experiment: HotSpot kinase assay, panel of 30 nonlipid kinases; type: biochemical; conditions: even at concentrations of 100 μM
CT-DNA = conditions: physiological pH / pH 7; cited from earlier work

In the case of `COc1ccc(C[C]2([Ti+2][C]3(Cc4ccc(OC)cc4)C=CC=C3)C=CC=C2)cc1.[Cl-].[Cl-]` [Titanocene Y], the IC50 (A498; A498, 24 h incubation) is reported as > 200 µM, the IC50 (A498; A498, 72 h incubation) is reported as > 29.6 µM and the IC50 (UO31; UO31, 24 h incubation) is reported as > 200 µM. The IC50 (UO31; UO31, 72 h incubation) was > 200 µM, the IC50 (Caki-1; Caki-1, 24 h incubation) was > 200 µM and the IC50 (Caki-1; Caki-1, 72 h incubation) was 29.4 ± 4.2 µM. The IC50 (HEK-293T; 24 h incubation) was > 200 µM, the IC50 (HEK-293T; 72 h incubation) was > 200 µM and the IC50 (PC3; PC3, 24 h incubation) was > 200 µM. The IC50 (PC3; PC3, 72 h incubation) was 58.1 ± 11.2 µM, the IC50 (DU145; DU145, 24 h incubation) was > 200 µM and the IC50 (DU145; DU145, 72 h incubation) was 55.2 ± 7.9 µM.
For `OC[C@H]1O[C@H]([S-])[C@H](O)[C@@H](O)[C@@H]1O.[Au+]` [aurothioglucose], the IC50 (PKCι-par6) is listed as ~1 µM.
In the case of `O=C(O)CC([S-])C(=O)O.[Au+]` (stereo not shown) [aurothiomalate], the IC50 (PKCι-par6) is given as ~1 µM.
With `N.N.[Cl][Pt][Cl]` [cisplatin] the IC50 (A498; A498, 24 h incubation) was 74.7 ± 6 µM, the IC50 (A498; A498, 72 h incubation) was 37.2 ± 4.6 µM and the IC50 (UO31; UO31, 24 h incubation) was > 100 µM. It also gave an IC50 (UO31; UO31, 72 h incubation) of 8.9 ± 2.7 µM, an IC50 (Caki-1; Caki-1, 24 h incubation) of 68.8 ± 0.14 µM and an IC50 (Caki-1; Caki-1, 72 h incubation) of 29 ± 4.1 µM. The IC50 (HEK-293T; 24 h incubation) was 64.4 ± 7.9 µM, the IC50 (HEK-293T; 72 h incubation) was 3.2 ± 0.13 µM and the IC50 (PC3; PC3, 24 h incubation) was 92 ± 18 µM. For the same molecule, the IC50 (PC3; PC3, 72 h incubation) was 14 ± 2.3 µM, the IC50 (DU145; DU145, 24 h incubation) was 44.5 ± 0.33 µM and the IC50 (DU145; DU145, 72 h incubation) was 12.1 ± 3.9 µM. The “effect on electrophoretic mobility of plasmid forms” value (plasmid (pBR322) DNA) was “decrease in mobility of the CCC form and an increase in mobility of the OC form”.
`O=C(O)C[P+]([Au-][Cl])(c1ccccc1)c1ccccc1` [compound 6, [HOC(O)CH2PPh2AuCl]] showed an IC50 (A498; A498, 24 h incubation) of 58 ± 11 µM, an IC50 (A498; A498, 72 h incubation) of 43 ± 4.9 µM and an IC50 (UO31; UO31, 24 h incubation) of 27.3 ± 2.7 µM. It also gave an IC50 (UO31; UO31, 72 h incubation) of 5.2 ± 1.6 µM, an IC50 (Caki-1; Caki-1, 24 h incubation) of 33.8 ± 2.1 µM and an IC50 (Caki-1; Caki-1, 72 h incubation) of 23 ± 4.1 µM. For the same molecule, the IC50 (HEK-293T; 24 h incubation) was 36.5 ± 3.3 µM, the IC50 (HEK-293T; 72 h incubation) was 9.7 ± 2.5 µM and the IC50 (PC3; PC3, 24 h incubation) was 38.2 ± 2.2 µM. It also gave an IC50 (PC3; PC3, 72 h incubation) of 30.2 ± 4.2 µM, an IC50 (DU145; DU145, 24 h incubation) of 34.7 ± 1.8 µM and an IC50 (DU145; DU145, 72 h incubation) of 31.3 ± 3.1 µM. For the same molecule, the “effect on electrophoretic mobility of plasmid forms” value (plasmid (pBR322) DNA) was “does not affect the mobility of the faster-running supercoiled form”.
With `[Cl-].[Cl-].[Ti+4].c1cc[cH-]c1.c1cc[cH-]c1` [titanocene dichloride] the IC50 (A498; A498, 24 h incubation) was > 200 µM, the IC50 (A498; A498, 72 h incubation) was > 200 µM and the IC50 (UO31; UO31, 24 h incubation) was > 200 µM. For the same molecule, the IC50 (UO31; UO31, 72 h incubation) was > 200 µM, the IC50 (Caki-1; Caki-1, 24 h incubation) was > 200 µM and the IC50 (Caki-1; Caki-1, 72 h incubation) was > 200 µM. For the same molecule, the IC50 (HEK-293T; 24 h incubation) was > 200 µM, the IC50 (HEK-293T; 72 h incubation) was > 200 µM and the IC50 (PC3; PC3, 24 h incubation) was > 200 µM. The IC50 (PC3; PC3, 72 h incubation) was > 200 µM, the IC50 (DU145; DU145, 24 h incubation) was > 200 µM and the IC50 (DU145; DU145, 72 h incubation) was > 200 µM. The “inhibition of PI3 kinase family” value (PI3 kinases) was “inhibits exclusively protein kinases of the PI3 kinase family at nanomolar concentrations”, the “inhibition of enzymatic activity of 30 kinases” value (panel of 30 kinases) was “did not inhibit the enzymatic activity to levels of 50% or below” and the “interaction with CT-DNA” value (CT-DNA) was “does not interact with CT-DNA”.
